CFTR F508del cor – correctors of CFTR F508del function in bronchial epithelial cells. CFBE cells, YFP halide quenching; stimulated with forskolin plus potentiator P3; % fluorescence drop versus neutral controls. activity (quench increase), % at 7.58 µM. 0.36% of 350,000 active;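 active means mean added fluorescence quench of at least 8% versus neutral control, with both replicates also reaching 8%; inconclusive means only one of the mean or replicate conditions met; inactive means mean below 8% and not both replicates reaching 8%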;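 further: cells transiently co-express mutant CFTR-F508del with the halide-sensitive YFP; corrector assay measuring rescue of mutant channel to the surface after 24 h compound exposure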
S100A4 MyoIIA – blocks human S100A4 binding to myosin IIA peptide. S100A4/TAMRA-MyoIIA peptide fluorescence polarization. 0.14% of 360,000 active. P26447. inhibition, % at 10.7 µM;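 active means mean inhibition of at least 70% across replicates, with every replicate also reaching that level; inconclusive means mean inhibition reaches 70% but some replicates fall short; inactive means mean inhibition below 70%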
Target sequence (P26447 whole entry, looked up): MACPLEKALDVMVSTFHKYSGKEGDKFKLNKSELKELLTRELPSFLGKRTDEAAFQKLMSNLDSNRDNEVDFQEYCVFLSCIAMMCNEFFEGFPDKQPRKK
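Test system: S100A4 monomer protein. Medium: HEPES buffer with Ca2+, pH 7.2. Reagent: fluorescent myosin IIA peptide, 5 nM. Compound dosing: single-point compound testing. Timing: 5 min between mix addition and reading. Benchmarks: DMSO neutral and TFP positive wells.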
SIRT5 inh – blocks human SIRT5 desuccinylation of peptide | Q9NXA8 | Purified SirT5, succinyl-peptide AMC, trypsin-coupled fluorescence | inhibition, % at 15 µM | 1.1% of 330,000 active; in the data active means inhibition above about 15%; inconclusive means no clear call, values can overlap the other calls
Target sequence (Q9NXA8 whole entry, looked up): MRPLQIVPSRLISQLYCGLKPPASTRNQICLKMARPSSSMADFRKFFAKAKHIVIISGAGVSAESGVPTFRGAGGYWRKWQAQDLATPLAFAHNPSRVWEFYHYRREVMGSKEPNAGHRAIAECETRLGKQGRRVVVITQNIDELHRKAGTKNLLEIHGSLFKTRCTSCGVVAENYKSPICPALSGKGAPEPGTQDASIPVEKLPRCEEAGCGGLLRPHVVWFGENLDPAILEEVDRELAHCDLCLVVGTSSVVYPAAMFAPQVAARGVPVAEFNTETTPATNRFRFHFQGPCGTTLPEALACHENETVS
rRNA inh HTS – inhibitors of bacterial rRNA selective over humanized ribosomes; E. coli WT GFP vs humanized-ribosome RFP mutants, fluorescence, 24 h; active compounds read low; DMSO median 0, no signal -100; 1.6% of 350,000 active; GFP signal change (wild-type ribosome), % (test concentration not listed); AID 720706;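 active means significant combined selectivity score with lowered wild-type GFP, culture density cut under 30%, mutant RFP and density less affected; inactive means any of these conditions unmet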
ERAP1 inh – ERAP1 (human) enzyme inhibition | Q9NZ08 | recombinant ERAP1, Leu-AMC fluorescence, 60 min | inhibition, % at 10.7 µM | 0.15% of 340,000 active | AID 652197;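 active means mean replicate inhibition of at least 30%, or all replicates individually reaching that 30% level; inactive means mean below 30% and not every replicate reaching it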;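 further: 0% = neutral control wells and 100% = L-leucinethiol positive control wells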
AID977621 – growth inhibition of wild-type GFP E. coli, dose response, H69 mutant RFP, cherry-pick; shares compounds with rRNA inh HTS; E. coli wild-type GFP strain growth, fluorescence, 24 h; activity change, negative = inhibition at 50 µM; 1,900 tested, under 10 active; AID 977621;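 active means Wild-type ribosome reporter drop at least double the humanized mutant ribosome reporter drop, growth loss under a set limit; inconclusive means no clear call, values can overlap the other calls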;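 further: wild-type GFP and H69 mutant RFP strains grown together 50/50 in each well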
AID977628 – growth of wild-type and h24-humanized E. coli strains – h24 mutant RFP vs wild-type GFP, cherry-pick, dose response | shares compounds with rRNA inh HTS | E. coli WT GFP strain growth, fluorescence, 24 h | activity change, negative = inhibition at 50 µM | 1,900 tested, under 10 active | AID 977628;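 active means compound lowering the normal-ribosome reporter at least twice as much as the humanized-ribosome reporter, growth loss under a set limit; inconclusive means no clear call, values can overlap the other calls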;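 further: wild-type GFP and h24 humanized RFP strains co-cultured 1 to 1 per well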
Numbers without * were called inactive; ? = inconclusive; · = no result given; ! = not active in a repeat. Rows were chosen to be rich in hits. Some 3.1% of all compounds tested hit in one or more screens of this group.

SMILES	CFTR F508del cor	S100A4 MyoIIA	SIRT5 inh	rRNA inh HTS	ERAP1 inh	AID977621	AID977628
O=C(CSc1nc2ccccc2[nH]1)Nc1ccccc1F	3	-2	0	-26*	7	·	?
CCc1ccn2cc(-c3ccc4c(c3)OCO4)nc2c1	2	-3	-24	-26*	0	-0.58	·
COc1ccc(-c2nc(CN3CCN(Cc4cccc(F)c4)CC3)c(C)o2)cc1	1	-7	-4	-11	0	·	·
Cc1cc(C(=O)OCC(=O)Nc2cccc(S(N)(=O)=O)c2)c2ccccc2n1	-1	-17	10	-20*	·	-6.5	·
Cc1ccc(Cc2c(-c3cccc(Br)c3)nc3ccc(C)cn23)cc1	3	-6	-2	-27*	·	0.33	-9
CCN(CC)CC(=O)Nc1sc2c(c1C(=O)c1ccccc1OC)CCC2	-3	2	-2	-22*	-1	3	-9.9
CN(C)C(=O)C[C@H]1C=C[C@H](NS(=O)(=O)c2ccccc2)[C@H](CO)O1	-3	-30	-5	2	-2	·	·
O=C(OCC(=O)N1CCCC1)c1c(Cl)ccc(Cl)c1Cl	2	-27	-2	-3	-5	·	·
O=S(=O)(c1ccc(Cl)cc1)N(Cc1ccccn1)Cc1ccccn1	-1	-13	0	-1	-2	·	·
CCCCN(Cc1cc2cc(OC)ccc2[nH]c1=O)S(=O)(=O)c1ccc(C)cc1	4	-11	·	-10	-3	·	·
O=C(c1cccc([N+](=O)[O-])c1)c1ccccn1	2	-5	-4	8	·	·	·
O=C(CN(c1ccc(F)cc1)S(=O)(=O)c1ccccc1)Nc1ccccc1C(=O)O	-2	2	1	-27*	-5	-13	·
COc1cccc(C(=O)/C=C/Nc2ccc(S(=O)(=O)Nc3ncccn3)cc2)c1	·	5	0	10	1	·	·
CCOc1ccccc1-c1cc(C(=O)N/N=C/c2cccnc2)c2ccccc2n1	0	-1	5	·	0	·	·
C[C@H]1CN([C@@H](C)CO)C(=O)c2cccc(NS(=O)(=O)c3ccc(F)cc3)c2O[C@H]1CN(C)S(=O)(=O)c1ccc(F)cc1	-3	-4	-2	-7	1	·	·
C[C@@H]1CN([C@@H](C)CO)C(=O)Cc2cc(NC(=O)Nc3ccc(F)cc3)ccc2O[C@@H]1CN(C)C(=O)Nc1ccc2c(c1)OCO2	3	1	0	-3	0	·	·
Cc1cc(SCC(=O)c2cccs2)n2nc(C)c(-c3ccc(Cl)cc3)c2n1	·	3	-6	-31*	-1	-1.6	-1.9
CC(C)OCCCNC(=O)c1ccc(CS(=O)(=O)c2cccc(C(F)(F)F)c2)o1	0	-3	-7	-19*	-1	-13	?
CC(C)(C)C1CCC(OC(=O)C[N+]2(C)CCCCC2)CC1 (stereo unspecified)	1	1	-3	-17*	3	-2.7	-5.8
Cc1cccc(CN2C(=O)c3ccccc3Sc3ccc(C(=O)NCCN4CCOCC4)cc32)c1	1	-1	·	-47*	0	-22	·
Cc1ccc(CCN2C(=O)c3ccccc3C2C(=O)NCc2cccnc2)cc1 (stereo unspecified)	-4	3	2	-38*	1	7.8	?
c1cc2cc(-c3c(-c4ccc5c(c4)OCO5)noc3-c3ccsc3)ccc2[nH]1	0	-3	-2	-13*	-3	-10	-9.6
CC(C)CC#Cc1ccc([C@H]2[C@@H](CO)N3CCCCN(S(=O)(=O)Cc4ccccc4)C[C@H]23)cc1	-1	13	0	-21*	1	·	?
Cc1ccc(S(=O)(=O)Nc2ccc3c(c2)C(=O)N([C@@H](C)CO)C[C@@H](C)[C@H](CN(C)C(=O)c2ccccc2)OCCCC[C@@H](C)O3)cc1	-2	-3	1	-23*	0	8.2	1.2
C[C@H](CO)N1C[C@H](C)[C@H](CN(C)C(=O)Nc2ccc3c(c2)OCO3)Oc2c(NC(=O)Nc3ccccc3)cccc2C1=O	1	1	-11	-22*	1	-11	?
SMILES	CFTR F508del cor	S100A4 MyoIIA	SIRT5 inh	rRNA inh HTS	ERAP1 inh	AID977621	AID977628
CC1CCC(C(C)C)C(OCC(O)CN2CCCC(C)C2)C1 (stereo unspecified)	0	-1	2	-22*	4	-7.1	?
CC1=NN(C(N)=S)C(=O)C1N=Nc1ccccc1[N+](=O)[O-] (stereo unspecified)	0	3	7	11	11	·	·
COc1cccc(C(=O)Nc2nnc(S(=O)(=O)N(C)Cc3ccccc3)s2)c1	0	5	5	-23*	2	-17	-18
COCCNC(=O)C[C@@H]1CC[C@H]2[C@H](COc3ccc(NC(=O)Nc4cccc(F)c4)cc3C(=O)N2C)O1	2	2	23*	-1	·	·	·
COc1ccc(-n2nc3cc(N)c(Br)cc3n2)cc1	-5	-7	-3	-27*	-3	-1.5	-11
Cc1ccc(C(=O)C2Oc3ccccc3C3CC(c4ccc(C)cc4)=NN23)cc1 (stereo unspecified)	·	0	-3	-17*	0	4	0.038
CC(=O)N1CCN(C(=S)NC(=O)c2ccc(F)cc2)CC1	2	2	-14	1	-5	·	·
Cc1noc(C)c1NC(=O)N(C)C[C@@H]1OCc2ccccc2-c2ccccc2C(=O)N([C@H](C)CO)C[C@@H]1C	-3	4	2	2	-4	·	·
COCC#Cc1ccc2c(c1)O[C@@H](CN(C)S(=O)(=O)c1cccc(F)c1)[C@@H](C)CN([C@H](C)CO)S2(=O)=O	2	7	19*!	-20*!	2	-22	·
CC(C)CC#Cc1ccc([C@@H]2[C@@H](CO)N3C(=O)CN(C(=O)Cc4ccccc4)C[C@@H]23)cc1	-3	4	0	-38*	3	1.1	?
Cc1ccc(-c2ccc([C@@H]3[C@H](CO)N4CCCCN(C(=O)Nc5cccc(F)c5)C[C@@H]34)cc2)cc1	2	-10	0	·	0	·	·
Cc1ccc(S(=O)(=O)N(C)C[C@H]2Oc3c(NC(=O)C4CCOCC4)cccc3C(=O)N([C@H](C)CO)C[C@@H]2C)cc1	-1	2	5	-1	2	·	·
CS(=O)(=O)N1CC2CCCN2c2ccc(C(F)(F)F)cc21 (stereo unspecified)	-1	-1	0	-33*	0	-1.4	-2.8
CCCN(C)C[C@H]1OCCCC[C@@H](C)Oc2ccc(N(C)C)cc2C(=O)N([C@H](C)CO)C[C@H]1C	1	7	-2	-2	1	·	·
Cc1ccc(NC(=O)c2ccc3ncsc3c2)cc1S(=O)(=O)N(C)C	-1	3	0	-23*	5	-4.7	·
